Measurements reported in ChEMBL document CHEMBL4229372, “Synthesis and anti-mitotic activity of 2,4- or 2,6-disubstituted- and 2,4,6-trisubstituted-2H-pyrazolo[4,3-c]pyridines” (2018).
Calls of active or inactive are those of the source. The rule behind the calls is not given here.

Legend:
[1] = system: K562; assay: Growth inhibition of human K562 cells after 72 hrs by Calcein AM dye based fluorescence assay; format: functional; settings: K562, 72 h
In short: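 Cells in DMEM with 10% FBS at 37 °C, 5% CO2, treated in triplicate with six doses for 72 h. Calcein AM was added for 1 h and live-cell fluorescence read at 485/538 nm. GI50 was taken from dose-response curves.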

[2] = system: K562; assay: Cell cycle arrest in human K562 cells assessed as accumulation at S phase at 10 uM after 24 hrs by propidium iodide staining-based flow cytometric analysis (reference value: 50.3%); format: functional
[3] = system: MCF7; assay: Cell cycle arrest in human MCF7 cells assessed as accumulation at S phase at 10 uM after 24 hrs by propidium iodide staining-based flow cytometric analysis (reference value: 34.1%); format: functional
In short: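 MCF-7 cells in DMEM with 10% FBS and penicillin/streptomycin at 37 °C, 5% CO2. Asynchronous cells were treated 24 h, PBS-washed, trypsinized and quenched with 0.1% trypsin inhibitor. Staining used 5× citrate/IGEPAL/spermine/Tris buffer (pH 7.6) with 50 μg/mL propidium iodide. DNA content was read by 488 nm flow cytometry and cell-cycle phases modelled.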

[4] = molecular target: T1, Serine/threonine-protein kinase Chk1 (Homo sapiens) (UniProt O14757); assay: Inhibition of CHK1 (unknown origin)
T1 sequence (whole entry): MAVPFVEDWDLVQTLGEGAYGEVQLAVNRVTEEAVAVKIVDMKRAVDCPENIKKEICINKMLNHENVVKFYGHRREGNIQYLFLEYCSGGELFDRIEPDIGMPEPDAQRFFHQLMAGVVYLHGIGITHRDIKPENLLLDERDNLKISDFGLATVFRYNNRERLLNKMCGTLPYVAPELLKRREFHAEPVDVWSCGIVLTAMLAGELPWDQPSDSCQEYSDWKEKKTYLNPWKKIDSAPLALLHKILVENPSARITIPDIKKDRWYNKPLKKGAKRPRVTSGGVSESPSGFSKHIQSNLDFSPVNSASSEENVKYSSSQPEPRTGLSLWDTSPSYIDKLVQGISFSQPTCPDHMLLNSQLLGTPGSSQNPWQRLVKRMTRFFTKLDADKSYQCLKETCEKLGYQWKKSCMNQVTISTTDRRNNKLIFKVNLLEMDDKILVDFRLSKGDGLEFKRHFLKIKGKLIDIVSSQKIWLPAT

[5] = molecular target: T2, Aurora kinase A (Homo sapiens) (UniProt O14965); assay: Inhibition of Aurora A (unknown origin)
T2 sequence (whole entry): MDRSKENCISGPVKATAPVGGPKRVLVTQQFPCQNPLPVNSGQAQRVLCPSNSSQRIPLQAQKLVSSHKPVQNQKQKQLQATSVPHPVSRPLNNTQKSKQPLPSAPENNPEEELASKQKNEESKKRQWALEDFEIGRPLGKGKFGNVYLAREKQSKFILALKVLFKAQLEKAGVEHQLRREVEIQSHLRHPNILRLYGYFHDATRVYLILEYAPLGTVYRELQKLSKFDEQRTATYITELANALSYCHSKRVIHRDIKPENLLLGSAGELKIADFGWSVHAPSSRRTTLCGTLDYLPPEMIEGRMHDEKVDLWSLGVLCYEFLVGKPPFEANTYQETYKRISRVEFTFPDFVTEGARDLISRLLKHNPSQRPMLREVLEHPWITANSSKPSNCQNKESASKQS

[6] = molecular target: T3, Serine/threonine-protein kinase Nek2 (Homo sapiens) (UniProt P51955); assay: Inhibition of NEK2 (unknown origin)
T3 sequence (whole entry): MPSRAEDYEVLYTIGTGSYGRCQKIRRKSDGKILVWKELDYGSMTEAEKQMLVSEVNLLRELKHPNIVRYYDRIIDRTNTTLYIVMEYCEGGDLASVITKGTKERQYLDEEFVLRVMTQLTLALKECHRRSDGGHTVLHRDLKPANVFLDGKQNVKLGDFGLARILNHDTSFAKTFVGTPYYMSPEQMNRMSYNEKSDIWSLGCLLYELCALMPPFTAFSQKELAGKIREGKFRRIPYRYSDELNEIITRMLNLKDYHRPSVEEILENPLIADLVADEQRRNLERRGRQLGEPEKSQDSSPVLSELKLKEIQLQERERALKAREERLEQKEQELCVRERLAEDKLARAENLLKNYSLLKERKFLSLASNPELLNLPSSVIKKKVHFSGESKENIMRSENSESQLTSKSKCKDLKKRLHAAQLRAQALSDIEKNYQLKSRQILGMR

[7] = molecular target: Serine/threonine-protein kinase Nek4 (Homo sapiens) (UniProt P51957); assay: Inhibition of NEK4 (unknown origin)
[8] = system: MCF7; assay: Induction of apoptosis in human MCF7 cells assessed as increase in PARP1 cleavage after 24 hrs by Immunoblotting; format: functional, cell-based
In short: (§1)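 Cells treated 24 h with a range of doses, with 1 μM doxorubicin as control. Cells were harvested into Laemmli buffer, run on SDS-PAGE and blotted to nitrocellulose. Membranes were probed overnight with primary antibodies (PARP, Ser139-phospho-H2AX, Bcl-2, β-actin loading control), then peroxidase secondaries, with ECL detection on a CCD imager.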

[9] = system: K562; assay: Induction of apoptosis in human K562 cells assessed as increase in gammaH2AX level at 1.25 to 20 uM after 24 hrs by immunoblotting; format: functional, cell-based; in short: as §1
[10] = system: MCF7; assay: Induction of apoptosis in human MCF7 cells assessed as increase in gammaH2AX level at 1.25 to 20 uM after 24 hrs by immunoblotting; format: functional, cell-based; in short: as §1
[11] = system: K562; assay: Induction of apoptosis in human K562 cells assessed as increase in phosphorylated Bcl2 level at 1.25 to 20 uM after 24 hrs by immunoblotting; format: functional, cell-based; in short: as §1

Serine/threonine-protein kinase Nek4 (Homo sapiens), sequence (P51957 whole entry, looked up): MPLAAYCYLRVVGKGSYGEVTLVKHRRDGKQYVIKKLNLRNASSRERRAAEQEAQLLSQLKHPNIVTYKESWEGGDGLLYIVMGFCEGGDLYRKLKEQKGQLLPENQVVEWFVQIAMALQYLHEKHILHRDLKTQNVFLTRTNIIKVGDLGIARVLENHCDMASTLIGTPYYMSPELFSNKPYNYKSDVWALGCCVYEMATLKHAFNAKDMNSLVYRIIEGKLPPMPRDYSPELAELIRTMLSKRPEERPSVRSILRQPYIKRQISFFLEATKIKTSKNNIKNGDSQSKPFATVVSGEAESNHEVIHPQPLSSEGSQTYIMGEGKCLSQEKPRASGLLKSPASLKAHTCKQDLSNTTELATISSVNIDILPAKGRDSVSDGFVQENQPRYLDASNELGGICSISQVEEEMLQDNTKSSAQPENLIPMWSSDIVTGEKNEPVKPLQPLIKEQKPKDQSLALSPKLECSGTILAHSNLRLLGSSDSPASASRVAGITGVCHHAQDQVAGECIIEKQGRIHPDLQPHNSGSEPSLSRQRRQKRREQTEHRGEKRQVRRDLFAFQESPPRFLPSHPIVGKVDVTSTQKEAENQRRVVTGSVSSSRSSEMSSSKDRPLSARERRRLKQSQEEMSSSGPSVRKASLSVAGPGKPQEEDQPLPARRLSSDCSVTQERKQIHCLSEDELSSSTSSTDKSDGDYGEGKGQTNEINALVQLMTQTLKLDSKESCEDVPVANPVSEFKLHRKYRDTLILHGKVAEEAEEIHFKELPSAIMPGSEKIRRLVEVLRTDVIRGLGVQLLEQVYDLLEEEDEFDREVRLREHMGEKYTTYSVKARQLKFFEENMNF

GI50 [1]: 2100 nM
inhibition [4]: inactive
inhibition [5]: inactive
inhibition [6]: inactive
inhibition [7]: inactive
SMILES: CCCCCc1cc2nn(-c3ccccc3)cc2cn1
Activity [2]: 3.3%
Activity [3]: 26.3%
Activity [8]: Dose-dependent effect
Activity [9]: Active
Activity [10]: Active
Activity [11]: Active
